Laboratory results as given in ChEMBL document CHEMBL1629534, “Acetic acid derivatives of 3,4-dihydro-2H-1,2,4-benzothiadiazine 1,1-dioxide as a novel class of potent aldose reductase inhibitors” (J Med Chem, 2010).

Legend:
[1] = target: Aldo-keto reductase family 1 member B1 (Rattus norvegicus, UniProt P07943); assay: Inhibition of Wistar rat lenses ALR2 by spectrophotometry; format: tissue-based, Lens of camera-type eye
Outline: (§1)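 ALR2 enzyme extract in 0.1 M sodium phosphate pH 6.2 with NADPH (0.25 mL of 0.10 mM) and compound diluted from DMSO, preincubated 10 min at 32 °C. Started with D,L-glyceraldehyde (0.25 mL of 10 mM, 1 mL total). Fall in A340 followed for 4 min, corrected for substrate-free rate. Screened at 10^-4 M. IC50 from at least four concentrations giving 20-80% inhibition, in triplicate, with 95% CL.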

[2] = target: Aldo-keto reductase family 1 member A1 (Rattus norvegicus, UniProt P51635); assay: Inhibition of Wistar rat kidney ALR1 by spectrophotometry
Outline: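 ALR1 enzyme extract in 0.1 M sodium phosphate pH 7.2 with NADPH (0.25 mL of 0.12 mM) and compound diluted from DMSO, preincubated 10 min at 37 °C. Started with sodium D-glucuronate (0.25 mL of 20 mM, 1 mL total). Fall in A340 followed for 4 min, corrected for substrate-free rate. Screened at 10^-4 M. IC50 from at least four concentrations, 10^-4 to 10^-8 M, in triplicate.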

[3] = target: Aldo-keto reductase family 1 member B1 (Rattus norvegicus) (UniProt P07943); assay: Inhibition of Wistar rat lenses ALR2 at 0.1 mM by spectrophotometry; format: tissue-based; conditions: Lens of camera-type eye; outline: as §1
Rattus norvegicus [4] = assay: Inhibition of ALR2 in 5-day STZ-induced diabetic Wistar rat model assessed as normalization of elevated sorbitol levels in sciatic nerves at 100 mg/kg/day, po for 5 days; format: functional, Sciatic nerve; design: scale not given: the % may be the effect or the level left
Outline: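 STZ-diabetic male Wistar rats (ip 55 mg/kg) got compound po in 0.5% CMC-Na for 5 days. Sciatic nerve taken 6 h after last dose, boiled, homogenized in 6% perchloric acid and neutralized. Sorbitol read enzymatically with sorbitol dehydrogenase/NAD+ at pH 9.4, 60 min 37 °C, fluorescence ex 365/em 430 nm. Inhibition = (S-T)/(S-N)×100 against diabetic and nondiabetic controls.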

Rattus norvegicus [5] = assay: Inhibition of ALR2 in 5-day STZ-induced diabetic Wistar rat model assessed as blood glucose levels at 100 mg/kg/day, po for 5 days (reference value: 22.2 +/- 2.62 mmol/L); format: functional
[6] = test system: Aldehyde reductase, AKR1A1 (Rattus norvegicus); assay: Inhibition of Wistar rat kidney ALR1 at 0.1 mM by spectrophotometry

Aldo-keto reductase family 1 member A1, sequence (P51635 whole entry, looked up): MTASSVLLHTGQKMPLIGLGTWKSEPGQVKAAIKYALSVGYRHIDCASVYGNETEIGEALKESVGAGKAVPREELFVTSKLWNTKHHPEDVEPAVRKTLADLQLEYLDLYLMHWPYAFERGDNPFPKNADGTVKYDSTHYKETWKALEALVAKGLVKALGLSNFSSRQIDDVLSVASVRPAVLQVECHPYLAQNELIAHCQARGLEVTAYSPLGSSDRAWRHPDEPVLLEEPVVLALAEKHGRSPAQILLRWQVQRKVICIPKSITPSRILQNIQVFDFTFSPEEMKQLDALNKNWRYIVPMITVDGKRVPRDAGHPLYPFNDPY

Row | Compound | IC50 [1] [nM] | IC50 [2] [nM] | inhibition [3] [%] | Activity (Rattus norvegicus [4]) [%] | Activity (Rattus norvegicus [5]) [mmol/L] | inhibition [6] [%]
1 | O=C(O)CN1CN(Cc2ccc(Br)cc2F)c2ccccc2S1(=O)=O | 58400 | – | – | – | – | –
2 | O=C(O)CN1CN(Cc2cccc([N+](=O)[O-])c2)S(=O)(=O)c2cc(Br)ccc21 | 116 | 103000 | – | – | – | –
3 | O=C(O)CN1CN(Cc2ccc(C(F)(F)F)cc2)c2ccccc2S1(=O)=O | – | – | 41.3 | – | – | –
4 | O=C(O)CN1CN(Cc2cccc([N+](=O)[O-])c2)S(=O)(=O)c2cc(F)ccc21 | 108 | 61900 | – | 43.6 | 19.8 | –
5 | O=C(O)CN1CN(Cc2ccc(C(F)(F)F)cc2)S(=O)(=O)c2cc(Cl)ccc21 | 595 | – | – | – | – | 45
6 | O=C(O)CN1CN(Cc2ccccc2)S(=O)(=O)c2ccccc21 | 101000 | – | – | – | – | –
7 | O=C(O)CN1CN(Cc2cc(F)c(F)cc2F)S(=O)(=O)c2cc(Cl)ccc21 | 32 | 50600 | – | 61.5 | 17.9 | –
8 | O=C(O)CN1CN(Cc2cc(F)c(F)cc2F)S(=O)(=O)c2ccccc21 | 111 | – | – | – | – | –
9 | O=C(O)CN1CN(Cc2cc(F)c(F)cc2F)c2ccccc2S1(=O)=O | 14000 | – | – | – | – | –
10 | O=C(O)CN1CN(Cc2ccc(Br)cc2F)S(=O)(=O)c2cc(F)ccc21 | 90 | 122000 | – | 47.3 | 17.9 | –
11 | O=C(O)CN1CN(Cc2cccc([N+](=O)[O-])c2)c2ccccc2S1(=O)=O | 74500 | – | – | – | – | –
12 | O=C(O)CN1CN(Cc2ccc(Br)cc2F)S(=O)(=O)c2cc(Br)ccc21 | 71 | 69400 | – | 42.4 | 18.4 | –
13 | O=C(O)CN1CN(Cc2cccc([N+](=O)[O-])c2)S(=O)(=O)c2cc(Cl)ccc21 | 94 | 82500 | – | 45 | 19.7 | –
14 | O=C(O)CN1CN(Cc2ccc(Br)cc2F)S(=O)(=O)c2ccccc21 | 125 | 70300 | – | – | – | –
15 | O=C(O)CN1CN(Cc2cc(F)c(F)cc2F)S(=O)(=O)c2cc(F)ccc21 | 66 | 80900 | – | 68.2 | 18.4 | –
16 | O=C(O)CN1CN(Cc2cc(F)c(F)cc2F)S(=O)(=O)c2cc(Br)ccc21 | 52 | 54100 | – | 51.2 | 20.1 | –
17 | O=C(O)CN1CN(Cc2cccc([N+](=O)[O-])c2)S(=O)(=O)c2ccccc21 | 219 | 55800 | – | – | – | –
18 | NC(=O)[C@@H]1C[C@]2(NC(=O)NC2=O)c2cc(F)ccc2O1 [FIDARESTAT] | 29 | – | – | 100 | 18.5 | –
19 | O=C(O)CN1CN(Cc2ccc(Br)cc2F)S(=O)(=O)c2cc(Cl)ccc21 | 41 | 58900 | – | 60.7 | 18.2 | –
20 | O=C(O)CN1CN(Cc2ccc(C(F)(F)F)cc2)S(=O)(=O)c2cc(Br)ccc21 | 674 | 110000 | – | – | – | –
21 | O=C(O)CN1CN(Cc2ccc(C(F)(F)F)cc2)S(=O)(=O)c2cc(F)ccc21 | 931 | – | – | – | – | 40
22 | O=C(O)CN1CN(Cc2ccc(C(F)(F)F)cc2)S(=O)(=O)c2ccccc21 | 975 | – | – | – | – | 42
